Some results are limits rather than exact numbers.

In one test the test system is Mus musculus. In words: Protective effects against lethal injections of D-galactosamine sensitized Lipopolysaccharide challenged (LD100) CF1 mice (100 mg/kg IP in PBS). The class given is functional. An outline of the steps: (§1)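 Female CF1 mice were fasted overnight, then given compound at 100 mg/kg ip in PBS 1 h before an ip challenge of D-galactosamine (20 mg) plus S. enteritidis LPS (15-250 ng). The LPS LD100 was set for each shipment of mice, and the challenge was at LD100 or 3× LD100. Mice were refed after challenge and survival was scored at 8 h. PBS vehicle served as control.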
For the compound `Nc1ncnc2c1ncn2[C@H]1CC[C@@H](O)C1`, the Survival amounted to 88%.

For `Nc1ncnc2c1ncn2[C@H]1CC[C@H](O)C1`, the Survival is listed as 63%.

Consider `Nc1ncnc2c1ncn2[C@@H]1CC[C@@H](O)C1`, for which the Survival was 100%.

In the case of `Nc1ncnc2c1ncn2[C@@H]1CC[C@H](O)C1`, the Survival was found to be 50%.

`Nc1ncnc2c1ncn2[C@@H]1O[C@H](CO)[C@@H](O)[C@H]1O` [ADENOSINE]: the Survival is listed as 0%.

`CC(=O)CCCCn1c(=O)c2c(ncn2C)n(C)c1=O` [PENTOXIFYLLINE]: the Survival amounted to 66%.

The species entered for the next test is Homo sapiens. The experiment in a line: in vitro inhibitory activity was measured against interleukin-1-beta (IL1-beta) production. The class given is functional. In short, it runs like this:
(§2)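 Human peripheral blood mononuclear cells from normal volunteers were separated by density gradient. Adherent monocyte/macrophages were kept after 1 h and lifted with RPMI-1640/0.2% EDTA/5% FCS. Compounds in PBS (0.16, 0.8, 4.0, 20.0, 100 µM) were added to the cells 15 min before LPS. Cells were incubated 18 h at 37 °C, 5% CO2. Supernatant TNF-α, IL-1β and IL-6 were measured by specific ELISA, giving IC50.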
Consider `Nc1ncnc2c1ncn2[C@H]1CC[C@@H](O)C1`, for which the IC50 was greater than 100 µM.

`Nc1ncnc2c1ncn2[C@H]1CC[C@H](O)C1` registered an IC50 greater than 100 µM.

As to `Nc1ncnc2c1ncn2[C@@H]1CC[C@@H](O)C1`, half-maximal inhibition (IC50) required 76 µM.

On to `Nc1ncnc2c1ncn2[C@@H]1CC[C@H](O)C1`, for which the IC50 was greater than 100 µM.

Compound `Nc1ncnc2c1ncn2[C@@H]1O[C@H](CO)[C@@H](O)[C@H]1O` [ADENOSINE] came in with an IC50 greater than 100 µM.

For `CC(=O)CCCCn1c(=O)c2c(ncn2C)n(C)c1=O` [PENTOXIFYLLINE], the IC50 is greater than 100 µM.

The next test has as its system Mus musculus. The experiment in a line: D-galactosamine sensitized mice were given 3 times the LD100 dose of LPS (100 mg/kg IP in PBS). The format is functional. An outline of the steps: as §1
As to `Nc1ncnc2c1ncn2[C@H]1CC[C@@H](O)C1`, the Survival came to 0%.

For `Nc1ncnc2c1ncn2[C@H]1CC[C@H](O)C1`, the Survival came out at 0%.

Take `Nc1ncnc2c1ncn2[C@@H]1CC[C@@H](O)C1`: the Survival is 100%.

As to `Nc1ncnc2c1ncn2[C@@H]1CC[C@H](O)C1`, the Survival turned out to be 0%.

Consider `Nc1ncnc2c1ncn2[C@@H]1O[C@H](CO)[C@@H](O)[C@H]1O` [ADENOSINE], for which the Survival was 0%.

For `CC(=O)CCCCn1c(=O)c2c(ncn2C)n(C)c1=O` [PENTOXIFYLLINE], the Survival is 0%.

For a further test, the species on record is Homo sapiens. In words: in vitro inhibitory activity was measured against interleukin-6 (IL-6) production. The class given is functional, organism-based. An outline of the steps:
as §2
As for `Nc1ncnc2c1ncn2[C@H]1CC[C@@H](O)C1`, the IC50 was greater than 100 µM.

`Nc1ncnc2c1ncn2[C@H]1CC[C@H](O)C1` showed an IC50 greater than 100 µM.

`Nc1ncnc2c1ncn2[C@@H]1CC[C@@H](O)C1`: the IC50 is greater than 100 µM.

In turn, `Nc1ncnc2c1ncn2[C@@H]1CC[C@H](O)C1` yielded an IC50 greater than 100 µM.

`Nc1ncnc2c1ncn2[C@@H]1O[C@H](CO)[C@@H](O)[C@H]1O` [ADENOSINE] came in with an IC50 greater than 100 µM.

The compound `CC(=O)CCCCn1c(=O)c2c(ncn2C)n(C)c1=O` [PENTOXIFYLLINE] registered an IC50 greater than 100 µM.

The species entered for the next test is Homo sapiens. The experiment in a line: In vitro inhibitory activity was measured against tumor necrosis factor-alpha production. The format is functional. In short, it runs like this:
as §2
On to `Nc1ncnc2c1ncn2[C@H]1CC[C@@H](O)C1`, for which the IC50 was determined as 40 µM.

`Nc1ncnc2c1ncn2[C@H]1CC[C@H](O)C1` showed an IC50 of 16 µM.

In turn, `Nc1ncnc2c1ncn2[C@@H]1CC[C@@H](O)C1` returned an IC50 of 9 µM.

As to `Nc1ncnc2c1ncn2[C@@H]1CC[C@H](O)C1`, the IC50 came out at 18 µM.

In the case of `Nc1ncnc2c1ncn2[C@@H]1O[C@H](CO)[C@@H](O)[C@H]1O` [ADENOSINE], the IC50 was found to be 6 µM.

For `CC(=O)CCCCn1c(=O)c2c(ncn2C)n(C)c1=O` [PENTOXIFYLLINE], the concentration for half-maximal inhibition (IC50) was 33 µM.

One may read the IC50 as the concentration at which inhibition is half-maximal.

(Values after ChEMBL document CHEMBL1129360, “Carbocyclic nucleosides as inhibitors of human tumor necrosis factor-alpha production: effects of the stereoisomers of (3-hydroxycyclopentyl)adenines” (J Med Chem, 1996).)
